Measured values reported in ChEMBL document CHEMBL3046785, “Antifungal activity of borrelidin produced by a Streptomyces strain isolated from soybean” (J Agric Food Chem, 2012).
≈ marks a conversion by molar mass, not a printed value.

Tests used:
Phytophthora sojae [1] = assay: Antifungal activity against Phytophthora sojae race 1 in germinated soybean seeds assessed as lesion length at 10 mg/L after 48 hr (untreated control = 3.34 +/- 0.64 cm); format: functional
Phytophthora sojae [2] = assay: Antifungal activity against Phytophthora sojae race 3 assessed as growth inhibition at 28 degC after 7 days (beneficial crop soybean); format: functional, organism-based; settings: race 3, 168 h
How it was run: (§1)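 Race-specific mycelial growth assay on carrot agar (CA) at 28 °C. Test article was dissolved in methanol, diluted with water and added to CA; a 0.2% methanol plate served as negative control. A 5 mm plug from the colony margin was centred on each plate. Colony diameters were recorded once the control was covered. Inhibition = (1 − D/Dc) × 100. EC50/EC95 came from linear regression. Run in triplicate.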

Phytophthora sojae [3] = assay: Antifungal activity against Phytophthora sojae race 44 assessed as growth inhibition at 28 degC after 7 days (beneficial crop soybean); format: functional, organism-based; settings: race 44, 168 h; how it was run: as §1
Phytophthora sojae [4] = assay: Antifungal activity against Phytophthora sojae race 1 in germinated soybean seeds assessed as lesion length at 5 mg/L after 48 hr (untreated control = 3.34 +/- 0.64 cm); format: functional
Phytophthora sojae [5] = assay: Antifungal activity against Phytophthora sojae race 13 assessed as growth inhibition at 28 degC after 7 days (beneficial crop soybean); format: functional, organism-based; settings: race 13, 168 h; how it was run: as §1
Phytophthora sojae [6] = assay: Antifungal activity against Phytophthora sojae race 1 in germinated soybean seeds assessed as disease control efficacy at 5 mg/L after 48 hr relative to control; format: functional
How it was run: (§2)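 Seeds (Hefeng-25) were surface-sterilised (10% NaOCl, 20 min), rinsed, and germinated at 30 °C until roots exceeded 10 mm, five per dish on wet filter paper. Roots received 2 mL of solution: 1% Tween 80 in water, or 25% WP in water (4/20/40 mg/L = 1/5/10 mg a.i./L). A 7 mm race 1 disk was placed on the roots and removed after 24 h. After 48 h at 28 °C, roots were rated 0–4 and disease index computed. Efficiency is relative to the inoculated Tween control. Three experiments.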

Phytophthora sojae [7] = assay: Antifungal activity against Phytophthora sojae race 54 assessed as growth inhibition at 28 degC after 7 days (beneficial crop soybean); format: functional, organism-based; settings: race 54, 168 h; how it was run: as §1
Phytophthora sojae [8] = assay: Antifungal activity against Phytophthora sojae race 4 assessed as growth inhibition at 28 degC after 7 days (beneficial crop soybean); format: functional, organism-based; settings: race 4, 168 h; how it was run: as §1
Phytophthora sojae [9] = assay: Antifungal activity against Phytophthora sojae race 1 assessed as growth inhibition at 28 degC after 7 days (beneficial crop soybean); format: functional, organism-based; settings: race 1, 168 h; how it was run: as §1
Phytophthora sojae [10] = assay: Antifungal activity against Phytophthora sojae race 1 in germinated soybean seeds assessed as disease control efficacy at 10 mg/L after 48 hr relative to control; format: functional; how it was run: as §2
Phytophthora sojae [11] = assay: Antifungal activity against Phytophthora sojae race 5 assessed as growth inhibition at 28 degC after 7 days (beneficial crop soybean); format: functional, organism-based; settings: race 5, 168 h; how it was run: as §1
Phytophthora sojae [12] = assay: Antifungal activity against Phytophthora sojae race 9 assessed as growth inhibition at 28 degC after 7 days (beneficial crop soybean); format: functional, organism-based; settings: race 9, 168 h; how it was run: as §1
Glycine max = assay: Phytotoxicity against germinated Glycine max (soybean) seeds at 10 mg/L; format: organism-based; settings: in vivo
Phytophthora sojae [13] = assay: Antifungal activity against Phytophthora sojae race 1 in germinated soybean seeds assessed as root length at 10 mg/L after 48 hr (untreated control = 4.15 +/- 0.71 cm); format: functional
Phytophthora sojae [14] = assay: Antifungal activity against Phytophthora sojae race 1 in germinated soybean seeds assessed as root length at 1 mg/L after 48 hr (untreated control = 4.15 +/- 0.71 cm); format: functional
Phytophthora sojae [15] = assay: Antifungal activity against Phytophthora sojae race 1 in germinated soybean seeds assessed as disease control efficacy at 1 mg/L after 48 hr relative to control; format: functional; how it was run: as §2
Phytophthora sojae [16] = assay: Antifungal activity against Phytophthora sojae race 1 in germinated soybean seeds assessed as root length at 5 mg/L after 48 hr (untreated control = 4.15 +/- 0.71 cm); format: functional
Phytophthora sojae [17] = assay: Antifungal activity against Phytophthora sojae race 1 in germinated soybean seeds assessed as lesion length at 1 mg/L after 48 hr (untreated control = 3.34 +/- 0.64 cm); format: functional
Phytophthora sojae [18] = assay: Antifungal activity against Phytophthora sojae race 1 in germinated soybean seeds assessed as root length at 40 mg/L after 48 hr compound at 25% WP (untreated control = 4.15 +/- 0.71 cm); format: functional
Phytophthora sojae [19] = assay: Antifungal activity against Phytophthora sojae race 1 in germinated soybean seeds assessed as disease control efficacy at 4 mg/L after 48 hr compound at 25% WP relative to control; format: functional; how it was run: as §2
Phytophthora sojae [20] = assay: Antifungal activity against Phytophthora sojae race 1 in germinated soybean seeds assessed as lesion length at 20 mg/L after 48 hr compound at 25% WP (untreated control = 3.34 +/- 0.64 cm); format: functional
Phytophthora sojae [21] = assay: Antifungal activity against Phytophthora sojae race 1 in germinated soybean seeds assessed as disease control efficacy at 20 mg/L after 48 hr compound at 25% WP relative to control; format: functional; how it was run: as §2
Phytophthora sojae [22] = assay: Antifungal activity against Phytophthora sojae race 1 in germinated soybean seeds assessed as lesion length at 4 mg/L after 48 hr compound at 25% WP (untreated control = 3.34 +/- 0.64 cm); format: functional
Phytophthora sojae [23] = assay: Antifungal activity against Phytophthora sojae race 1 in germinated soybean seeds assessed as lesion length at 40 mg/L after 48 hr compound at 25% WP (untreated control = 3.34 +/- 0.64 cm); format: functional
Phytophthora sojae [24] = assay: Antifungal activity against Phytophthora sojae race 1 in germinated soybean seeds assessed as root length at 4 mg/L after 48 hr compound at 25% WP (untreated control = 4.15 +/- 0.71 cm); format: functional
Phytophthora sojae [25] = assay: Antifungal activity against Phytophthora sojae race 1 in germinated soybean seeds assessed as disease control efficacy at 40 mg/L after 48 hr compound at 25% WP relative to control; format: functional; how it was run: as §2
Phytophthora sojae [26] = assay: Antifungal activity against Phytophthora sojae race 1 in germinated soybean seeds assessed as root length at 20 mg/L after 48 hr compound at 25% WP (untreated control = 4.15 +/- 0.71 cm); format: functional

SMILES	EC50 (Phytophthora sojae [2]) [µg/mL]	EC95 (Phytophthora sojae [2]) [µg/mL]	EC50 (Phytophthora sojae [3]) [µg/mL]	EC95 (Phytophthora sojae [3]) [µg/mL]	EC50 (Phytophthora sojae [5]) [µg/mL]	EC95 (Phytophthora sojae [5]) [µg/mL]	EC50 (Phytophthora sojae [7]) [µg/mL]	EC95 (Phytophthora sojae [7]) [µg/mL]	EC50 (Phytophthora sojae [8]) [µg/mL]	EC95 (Phytophthora sojae [8]) [µg/mL]	EC50 (Phytophthora sojae [9]) [µg/mL]	EC95 (Phytophthora sojae [9]) [µg/mL]	EC50 (Phytophthora sojae [11]) [µg/mL]	EC95 (Phytophthora sojae [11]) [µg/mL]	EC50 (Phytophthora sojae [12]) [µg/mL]	EC95 (Phytophthora sojae [12]) [µg/mL]	further results
C[C@@H]1C[C@H](C)C[C@H](C)[C@@H](O)CC(=O)O[C@H]([C@@H]2CCC[C@H]2C(=O)O)C/C=C/C=C(/C#N)[C@H](O)[C@@H](C)C1 [BORRELIDIN]	0.0051 (≈ 0.0104 µM)	0.021 (≈ 0.0429 µM)	0.0047 (≈ 0.0096 µM)	0.018 (≈ 0.0368 µM)	0.0057 (≈ 0.0116 µM)	0.021 (≈ 0.0429 µM)	0.0057 (≈ 0.0116 µM)	0.021 (≈ 0.0429 µM)	0.0038 (≈ 0.00776 µM)	0.017 (≈ 0.0347 µM)	0.0056 (≈ 0.0114 µM)	0.026 (≈ 0.0531 µM)	0.0052 (≈ 0.0106 µM)	0.02 (≈ 0.0408 µM)	0.0053 (≈ 0.0108 µM)	0.02 (≈ 0.0408 µM)	Activity (Phytophthora sojae [1]): 0.25 cm; Activity (Phytophthora sojae [4]): 0.73 cm; Efficacy (Phytophthora sojae [6]): 80.76%; Efficacy (Phytophthora sojae [10]): 94.72%; Activity (Glycine max): Non-toxic; Activity (Phytophthora sojae [13]): 6.81 cm; Activity (Phytophthora sojae [14]): 6.24 cm; Efficacy (Phytophthora sojae [15]): 56.25%; Activity (Phytophthora sojae [16]): 6.53 cm; Activity (Phytophthora sojae [17]): 1.91 cm
COCC(=O)N(c1c(C)cccc1C)C(C)C(=O)OC (stereo unspecified) [METALAXYL]	0.17 (≈ 0.609 µM)	4.63 (≈ 16.6 µM)	0.28 (≈ 1 µM)	12.2 (≈ 43.9 µM)	0.32 (≈ 1.15 µM)	7.55 (≈ 27 µM)	0.3 (≈ 1.07 µM)	13.3 (≈ 47.5 µM)	0.18 (≈ 0.644 µM)	8.03 (≈ 28.7 µM)	0.35 (≈ 1.25 µM)	6.82 (≈ 24.4 µM)	0.3 (≈ 1.07 µM)	11.6 (≈ 41.5 µM)	0.34 (≈ 1.22 µM)	11.8 (≈ 42.3 µM)	Activity (Phytophthora sojae [18]): 6.73 cm; Efficacy (Phytophthora sojae [19]): 45.52%; Activity (Phytophthora sojae [20]): 1.34 cm; Efficacy (Phytophthora sojae [21]): 71.97%; Activity (Phytophthora sojae [22]): 2.57 cm; Activity (Phytophthora sojae [23]): 0.62 cm; Activity (Phytophthora sojae [24]): 6.21 cm; Efficacy (Phytophthora sojae [25]): 87.7%; Activity (Phytophthora sojae [26]): 6.48 cm
